Assay results reported in ChEMBL document CHEMBL4020827, “Targeting Multiple Effector Pathways in Pancreatic Ductal Adenocarcinoma with a G-Quadruplex-Binding Small Molecule” (J Med Chem, 2018).

Legend:
[1] = tested on: PANC-1; assay: Effect on RPTOR gene expression in human PANC1 cells at 400 nM after 24 hrs by RNA sequence analysis relative to control; type: functional
Outline: (§1)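 RNA-seq: cells seeded overnight in 60 mm plates (PANC-1 0.35 x 10^6, MIA PaCa-2 1.5 x 10^6 cells/well), then exposed to 400 nM compound for 6 or 24 h against untreated controls. Cell lines mycoplasma-free by RNA-capture ELISA and STR-profiled. Differentially expressed genes called at FDR < 0.1.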

[2] = tested on: PANC-1; assay: Effect on ROBO3 gene expression in human PANC1 cells at 400 nM after 6 hrs by RNA sequence analysis relative to control; type: functional; outline: as §1
[3] = tested on: PANC-1; assay: Effect on PARD6A gene expression in human PANC1 cells at 400 nM after 6 hrs by RNA sequence analysis relative to control; type: functional
[4] = tested on: PANC-1; assay: Effect on TEAD2 gene expression in human PANC1 cells at 400 nM after 24 hrs by RNA sequence analysis relative to control; type: functional; outline: as §1
[5] = Binding affinity to 5'-FAM/3'-TAMRA labeled KRAS21 promoter G-quadruplex DNA (unknown origin) assessed as change in melting temperature at 1 uM by FRET assay
Outline: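 FRET melting of FAM/TAMRA dual-labelled promoter G4 oligonucleotides, 400 nM, annealed at 95 °C for 10 min in 60 mM potassium cacodylate (pH 7.4) then cooled to RT. Ligand at 1 μM in solution with 50 mM K+. Fluorescence (ex 450–495, em 515–545 nm) read every 0.5 °C over 30–100 °C with a 30 sec hold per step. ΔTm from curve fitting; triplicate measurements.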

[6] = Selectivity index, ratio of IC50 for human WI38 cells to IC50 for human MIAPaCa2 cells; type: functional
Outline: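 SRB growth-inhibition assay over 96 h with compounds dissolved in water; cells grown in 10 % FBS at 37 °C, 5% CO2. Absorbance at 540 nm as a percentage of untreated wells gives the IC50. Values are averages of >3 determinations, with the ratio taken as WI-38 IC50 over MIA PaCa-2 IC50.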

[7] = Binding affinity to 5'-FAM/3'-TAMRA labeled BCL2 promoter G-quadruplex DNA (unknown origin) assessed as change in melting temperature at 1 uM by FRET assay
Outline: (§2)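 FRET melting with FAM/TAMRA dual-labelled oligonucleotides at 400 nM, annealed at 95 °C for 10 min in 60 mM potassium cacodylate pH 7.4 and slowly cooled. Ligand final 1 μM; solution contains 50 mM K+. Fluorescence read every 0.5 °C over 30–100 °C with 30 s hold, excitation 450–495 nm and emission 515–545 nm. ΔTm from curve fitting, triplicate measurements.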

[8] = tested on: MIA PaCa-2; assay: Effect on SMO gene expression in human MIAPaCa2 cells at 400 nM after 6 hrs by RNA sequence analysis relative to control; type: functional; outline: as §1
[9] = tested on: MIA PaCa-2; assay: Effect on CTBP1 gene expression in human MIAPaCa2 cells at 400 nM after 6 hrs by RNA sequence analysis relative to control; type: functional
Outline: (§3)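 PANC-1 (0.35 x 10^6) or MIA PaCa-2 (1.5 x 10^6) cells seeded overnight in 60 mm plates, then exposed to 400 nM compound for 6 or 24 h; untreated cells as controls. Cells were mycoplasma-free and STR-certified. Differential expression by RNA-seq, called at FDR < 0.1.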

[10] = tested on: MIA PaCa-2; assay: Effect on ARF6 gene expression in human MIAPaCa2 cells at 400 nM after 24 hrs by RNA sequence analysis relative to control; type: functional; outline: as §3
[11] = tested on: MIA PaCa-2; assay: Effect on SHANK2 gene expression in human MIAPaCa2 cells at 400 nM after 6 hrs by RNA sequence analysis relative to control; type: functional; outline: as §1
[12] = tested on: MIA PaCa-2; assay: Effect on AKT1S1 gene expression in human MIAPaCa2 cells at 400 nM after 24 hrs by RNA sequence analysis relative to control; type: functional; outline: as §3
[13] = Binding affinity to 5'-FAM/3'-TAMRA labeled T-loop duplex DNA (unknown origin) assessed as change in melting temperature at 1 uM by FRET assay; outline: as §2
[14] = tested on: MIA PaCa-2; assay: Effect on PRKCZ gene expression in human MIAPaCa2 cells at 400 nM after 24 hrs by RNA sequence analysis relative to control; type: functional
[15] = tested on: PANC-1; assay: Effect on SHC2 gene expression in human PANC1 cells at 400 nM after 6 hrs by RNA sequence analysis relative to control; type: functional; outline: as §1
[16] = Drug uptake in tumor at flank region of CD-1 nude mouse xenografted with human MIAPaCa2 cells at 15 mg/kg, iv measured after 4 hrs; type: ADME, organism-based, Neoplasm; conditions: in vivo
[17] = tested on: MIA PaCa-2; assay: Effect on PLXNA1 gene expression in human MIAPaCa2 cells at 400 nM after 6 hrs by RNA sequence analysis relative to control; type: functional
[18] = tested on: Mus musculus; assay: Toxicity in CD-1 nude mouse xenografted with human MIAPaCa2 cells assessed as change in body weight at 15 mg/kg, iv administered twice weekly for 4 weeks measured for 40 days; type: organism-based; conditions: in vivo, 960 h
[19] = tested on: PANC-1; assay: Effect on PLXNA1 gene expression in human PANC1 cells at 400 nM after 6 hrs by RNA sequence analysis relative to control; type: functional
[20] = tested on: PANC-1; assay: Effect on MAPK12 gene expression in human PANC1 cells at 400 nM after 6 hrs by RNA sequence analysis relative to control; type: functional
[21] = tested on: MIA PaCa-2; assay: Antitumor activity against human MIAPaCa2 cells xenografted in CD-1 nude mouse assessed as change in tumor volume at 15 mg/kg, iv administered twice weekly for 4 weeks measured on day 29 relative to control; type: functional
Outline: (§4)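 Female CD-1 nude mice (2-3 months, 20−25 g) given 5 x 10^6 MIA PaCa-2 cells subcutaneously in right flank with Matrigel; dosing began once tumors were established (approx. 13 days, mean 0.05 cm3). Eight mice/group, IV in saline twice weekly for 28 days (8 doses) against a saline group. Tumors measured by calliper (length × width × height × π/6), with body weight. Student's t test.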

[22] = tested on: MIA PaCa-2; assay: Effect on PFKL gene expression in human MIAPaCa2 cells at 400 nM after 6 hrs by RNA sequence analysis relative to control; type: functional
[23] = tested on: MIA PaCa-2; assay: Effect on FASN gene expression in human MIAPaCa2 cells at 400 nM after 24 hrs by RNA sequence analysis relative to control; type: functional; outline: as §3
[24] = Binding affinity to 5'-FAM/3'-TAMRA labeled HSP90B promoter G-quadruplex DNA (unknown origin) assessed as change in melting temperature at 1 uM by FRET assay; outline: as §2
[25] = tested on: MIA PaCa-2; assay: Antitumor activity against human MIAPaCa2 cells xenografted in CD-1 nude mouse assessed as change in tumor volume at 10 mg/kg, iv administered twice weekly for 4 weeks measured on day 62 relative to control; type: functional; outline: as §4
[26] = tested on: PANC-1; assay: Effect on GLI1 gene expression in human PANC1 cells at 400 nM after 6 hrs by RNA sequence analysis relative to control; type: functional; outline: as §3
[27] = tested on: PANC-1; assay: Effect on SHANK2 gene expression in human PANC1 cells at 400 nM after 24 hrs by RNA sequence analysis relative to control; type: functional; outline: as §1

O=C1c2ccc3c4c(c(NCCN5CCCC5)cc(c24)C(=O)N1CCCN1CCOCC1)C(=O)N(CCCN1CCOCC1)C3=O
log2FC [1]: -0.5
log2FC [2]: -0.75
log2FC [3]: -0.63
log2FC [4]: 0.21
ΔTm [5]: 11 °C
Ratio IC50 [6]: 170
ΔTm [7]: 13.3 °C
log2FC [8]: -0.34
log2FC [9]: -0.52
log2FC [10]: -0.54
log2FC [11]: -1.87
log2FC [12]: -1.09
ΔTm [13]: 0.6 °C
log2FC [14]: -2.01
log2FC [15]: -0.52
Drug uptake [16]: Active
log2FC [17]: -0.98
Activity [18]: Non-Toxic
log2FC [19]: -0.84
log2FC [20]: -0.75
Activity [21]: -73.3%
log2FC [22]: 0
log2FC [23]: -0.54
ΔTm [24]: 12.7 °C
Activity [25]: -51.7%
log2FC [26]: 0.03
log2FC [27]: -0.44
